Assay outcomes: PubChem, several laboratories
sdo1 growth: sdo1-depleted yeast growth rescue; S. cerevisiae sdo1-depleted JHY4D growth rescue, OD600 30 h; hits give high values; pdr5 snq2 efflux-pump mutant strain; z-score at 10 µM; 140,000 tested, 0.21% active; AID 817;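 active = z-score above 3 at both the 24 hr and the 30 hr optical density reads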
BB579 growth dn: yeast BB579 growth reduction in restrictive medium. S. cerevisiae BB579 growth, OD615, 48 h. inhibition, % at 10 µM. 140,000 tested, 0.51% active;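 active = inhibition above a set limit, 3 SD over the mean compound inhibition, cut at about 44% in these data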
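Assay system – yeast BB579 (DeaD) · Dosing – single compound dose of 10 µM, 0.25% DMSO final · Detection – OD615 turbidity measurement · Buffer or medium – CSMM-D restrictive synthetic medium containing dextrose (glucose) · Benchmarks – positive control amphotericin B 10 µg/mL · Incubation – 48 h exposure, 30 °C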
Measles CPE: protection of cells from measles virus; Measles virus-infected cells, CPE protection, absorbance; protection (pct of control), % at 4 µM; 140,000 tested, 1.5% active; AID 841; in the data active = protection mostly above about 24%, no sharp cut-off; inactive = mostly below about 26%
Yeast lifespan up: yeast lifespan extension; inhibition of the nicotinamide effect, % at 10 µM; 130,000 tested, 0.68% active; S. cerevisiae growth with nicotinamide, OD615; deaD strain in restrictive glucose medium;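 active = inhibition above a set limit, placed 3 SD over the median of all compounds, cut at about 26% in these data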
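Assay system: engineered S. cerevisiae DeaD replicative-lifespan strain, galactose-grown log-phase cells; Buffer or medium: CSMM-D glucose medium, restrictive; Probe or stimulus: nicotinamide 1.5 mM; Compound: single dose 10 µM compound, 0.25% DMSO; Schedule: 4 h preincubation then 48 h treatment at 30 °C; Technique: OD615 measurement.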
RAM inhibit: blocks the yeast RAM network; S. cerevisiae dse1pr::URA3 reporter, 5-FOA growth OD615, 2 d; analog-sensitive cbk1-as2 kinase mutant strain; inhibition, % at 50 µM; 190,000 tested, 1.8% active; AID 868;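 active = inhibition above a set limit, 3 SD over mean compound inhibition, cut at about 8.4% in these data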;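 note: inhibition rescues growth on 5-FOA so higher OD means more RAM inhibition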
Numbers stand for hits; . = inactive; / = not tested or not shown. A selection: hits, their analogues and other compounds. The true share with any hit is near 3.8%.

SMILES	sdo1 growth	BB579 growth dn	Measles CPE	Yeast lifespan up	RAM inhibit
CCOC(=O)c1c(-c2ccccc2)csc1NC(=O)CSc1nnnn1C	.	.	.	.	.
COC(=O)C1C(=O)c2c([nH]c(C(=O)OC3CCCCC3)c2C)CC1C (centres undefined)	.	.	33	.	.
CCCNS(=O)(=O)c1cccc(C(=O)NC2CCCc3ccccc32)c1 (centres undefined)	.	.	41	.	.
Cc1cc(OCC(=O)N(C(C)C)C(C)C)cc(C)c1Br	.	.	.	.	.
COCCNc1ccc(S(=O)(=O)N2CCCC2)cn1	/	/	/	/	.
CCOC(=O)/C(C#N)=C/c1cc2ccc(C)cc2nc1Cl	.	.	.	32	.
O=C(CSc1nnc(-c2ccncc2)n1-c1ccccc1)N1CCN(c2ccc(Cl)cc2)CC1	.	.	.	.	.
COc1ccc2[nH]c(=O)c(CN(Cc3ccco3)Cc3nnnn3Cc3ccccc3)cc2c1	.	.	.	.	9.7
Cc1ccc(-n2c(C)cc(C3=NNC(=NC4CC4)SC3)c2C)cc1C	.	.	74	.	.
O=C(N/N=C/c1c(O)n(-c2ccccc2Cl)c(=O)c2ccccc12)C1COc2ccccc2O1 (centres undefined)	.	.	.	.	.
CC(=O)C(=Nc1ccccc1Cl)NNc1ccc(Cl)cc1	.	.	.	/	.
COc1ccc(NC(=O)N2CCCCC2c2cccnc2)cc1 (centres undefined)	.	.	.	.	.
Cc1ccccc1NC(=S)NC1(C)CCS(=O)(=O)C1 (centres undefined)	.	.	.	.	.
CCOC(=O)c1nn(-c2ccccc2F)c2nc(-c3ccco3)c(C#N)c(=O)n12	.	.	.	.	.
O=C(NCc1ccccc1)NCC12CC3CC(CC(C3)C1)C2	/	/	/	/	.
COC(=O)c1cc(Br)c(=O)n(Cc2cccnc2)c1	.	.	.	.	.
O=S(=O)(N1CCCCCC1)N1CCN(S(=O)(=O)N2CCCCC2)CC1	.	.	.	.	.
CCOC(=O)N1CCC(NC(=O)CCCN2C(=O)CSc3ncccc32)CC1	.	.	.	.	.
CCNC(=S)N/N=C/c1cn(Cc2ccccc2F)c2ccccc12	.	.	/	.	.
Fc1ccc(CN2CCN(c3ncccn3)CC2)cc1	.	.	36	.	.
O=C(C(Cc1ccccc1)n1cccc1)N1CCN(c2cccc(Cl)c2)CC1 (centres undefined)	.	.	.	.	8.7
CC(=O)Nc1ccc(C(=O)OCC(=O)NCc2ccccc2)cc1	/	/	/	/	.
Cc1ccc(S(=O)(=O)N(C)C)cc1NC(=O)CCNC(=O)c1ccccc1Cl	.	.	54	.	.
CCN(CC)CCNC(=O)c1[nH]c2ccc(OCc3ccccc3)cc2c1C	/	/	/	/	.
O=C(CN1CCN(c2ccccc2)CC1)Nc1ccccc1C(F)(F)F	.	.	32	.	.
SMILES	sdo1 growth	BB579 growth dn	Measles CPE	Yeast lifespan up	RAM inhibit
CCOC(=O)C1=CN(Cc2ccc(OC)cc2)C=C(C(=O)OCC)C1c1cccs1	/	/	/	/	10
Cc1csc(=N)n1CC(=O)N1CCc2ccccc21	.	.	26	.	.
COc1ccc(C(=O)COC(=O)CCc2nc3ccccc3[nH]c2=O)cc1Br	/	/	/	/	.
O=C(CCC(=O)OC(C(=O)c1ccccc1)c1ccccc1)Nc1ccccc1 (centres undefined)	.	.	.	.	.
COc1ccc(-c2nc(C#N)c(NCc3ccc(F)cc3)o2)cc1OC	.	.	.	.	8.9
Cn1cc(CNCc2cn(C)nc2-c2ccc(C3CCCCC3)cc2)cn1	/	/	/	/	.
CN1CSC2=C(C#N)C(c3cccc(OCc4ccccc4)c3)CC(=O)N2C1 (centres undefined)	.	.	63	.	.
Oc1ccc2ccccc2c1C=Nc1ccc(N2CCOCC2)cc1	.	.	.	49	.
Cc1cc(Cl)c(OCCCN(C)C)c(Br)c1	.	.	48	.	.
CC1CCC2(CC1)NC(=S)N(c1ccccc1)N2 (centres undefined)	.	69	.	.	.
COCCNC(=S)N/N=C/c1ccc(OCc2ccc(C(=O)OC)cc2)cc1	.	.	/	.	.
Cc1cccc(-n2c(SCC(=O)Nc3ncc(Cl)cc3Cl)nc3ccccc32)c1	.	.	43	.	.
COc1ccc(C(=O)COc2ccc(F)cc2)c(O)c1C	/	/	/	/	.
O=c1c2c([N+](=O)[O-])cc([N+](=O)[O-])cc2sn1-c1ccc(Br)cc1	.	45	.	.	.
CCc1ccc(NC(=S)N2CCCC(C(F)(F)F)C2)cc1 (centres undefined)	/	/	/	/	.
COc1ccc(/C=C\C(=O)NCc2ccc3[nH]c(C)cc3c2)cc1OC	.	.	.	.	10
COc1ccc(NC(=S)N2CCN(CCN=CC3=C(O)CC(c4ccccc4)CC3=O)CC2)cc1 (centres undefined)	.	.	.	50	.
CC1=NOC(=O)/C1=C/c1ccc(-c2ccc(Cl)cc2)o1	.	92	.	.	.
CCc1cc2c(=O)[nH]c(-c3ccccn3)nc2s1	.	78	.	.	.
CCCCCCn1c(=O)c(Cc2ccccc2)c(O)c2ccccc21	/	/	/	/	.
CC(=O)NC(c1cccs1)c1cc([N+](=O)[O-])c2cccnc2c1O (centres undefined)	.	80	.	.	.
CCOC(=O)C1=C(O)/C(=C/c2ccc(OCC(=O)O)c(OCC)c2)SC1=Nc1ccc(OC)cc1	.	.	.	.	9.4
Cc1ccc(NC(=O)C2C(=O)N(CCO)C3(C)CC2c2ccccc2O3)cc1 (centres undefined)	.	.	.	.	.
COC(=O)C1C(=O)c2c([nH]c(C(=O)OC3CCCC3C)c2C)CC1C (centres undefined)	.	.	.	.	.
CC1(C)C(=O)OC(/C=C\c2cccc([N+](=O)[O-])c2)C(C)(C)C1=O (centres undefined)	/	/	/	/	.
SMILES	sdo1 growth	BB579 growth dn	Measles CPE	Yeast lifespan up	RAM inhibit
COc1cccc2cc(C(=O)N3C(C)CCCC3C)c(=O)oc12 (centres undefined)	.	.	19	/	.
O=[N+]([O-])c1ccc(NCCCNS(=O)(=O)c2ccc(Cl)cc2)c(Cl)c1	.	.	.	.	10.4
OC(CNCCc1ccc(C(F)(F)F)cc1)COc1ccc2ccccc2c1 (centres undefined)	.	63	.	.	.
COc1cccc(CC2(CO)CCCN(Cc3sc(N4CCCC4)nc3Cl)C2)c1 (centres undefined)	/	/	/	/	.
CC(=O)Nc1ccc(S(=O)(=O)NCc2cccnc2)cc1	.	.	.	.	.
O=C(Nc1cccc(S(=O)(=O)N2CCCCC2)c1)c1ccc2c(=O)n3c(nc2c1)CCCCC3	.	.	.	.	.
Cc1cc(N/N=C/c2ccc(Cl)cc2Cl)nc(NCc2ccccc2)n1	.	99	.	.	.
CCS(=O)(=O)NCCc1csc(-c2cccnc2)n1	.	.	.	.	.
CCOc1cccc(C(=O)NC(=S)Nc2ccc(N3CCCC3)cc2)c1	.	.	.	.	11
COc1cc(/C=C(\C#N)c2ccccn2)ccc1OCc1ccccc1Cl	.	.	.	.	9.7
